Laboratory results as given in ChEMBL document CHEMBL4138066, “Synthesis and evaluation of small molecules bearing a benzyloxy substituent as novel and potent monoamine oxidase inhibitors” (Medchemcomm, 2017).

Legend:
[1] = species on record: Homo sapiens; test: Selectivity index, ratio of IC50 for human MAOA to IC50 for human MAOB
Summary of the method: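 Selectivity index was computed as IC50 (MAO-A)/IC50 (MAO-B), each IC50 being the mean of three experiments.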

[2] = biological target: T1, Amine oxidase [flavin-containing] B (Homo sapiens, UniProt P27338); test: Inhibition of human MAOB incubated for 15 mins using p-tyramine substrate by Amplex red reagent based fluorescence assay
T1 sequence (P27338 whole entry): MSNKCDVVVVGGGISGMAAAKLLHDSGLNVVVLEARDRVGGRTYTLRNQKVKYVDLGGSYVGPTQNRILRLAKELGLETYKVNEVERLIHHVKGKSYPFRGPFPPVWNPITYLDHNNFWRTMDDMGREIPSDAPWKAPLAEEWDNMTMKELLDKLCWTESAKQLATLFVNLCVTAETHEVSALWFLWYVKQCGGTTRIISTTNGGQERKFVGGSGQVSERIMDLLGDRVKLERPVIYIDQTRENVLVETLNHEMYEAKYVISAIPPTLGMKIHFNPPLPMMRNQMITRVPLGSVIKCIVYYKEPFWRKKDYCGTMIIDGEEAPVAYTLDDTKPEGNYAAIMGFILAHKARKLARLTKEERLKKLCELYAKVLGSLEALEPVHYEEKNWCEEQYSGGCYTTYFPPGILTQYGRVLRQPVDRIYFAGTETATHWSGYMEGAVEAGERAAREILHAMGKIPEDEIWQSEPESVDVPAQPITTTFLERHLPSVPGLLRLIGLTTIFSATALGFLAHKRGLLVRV

[3] = biological target: T2, Amine oxidase [flavin-containing] A (Homo sapiens, UniProt P21397); test: Inhibition of human MAOA incubated for 15 mins using p-tyramine substrate by Amplex red reagent based fluorescence assay
T2 sequence (P21397 whole entry): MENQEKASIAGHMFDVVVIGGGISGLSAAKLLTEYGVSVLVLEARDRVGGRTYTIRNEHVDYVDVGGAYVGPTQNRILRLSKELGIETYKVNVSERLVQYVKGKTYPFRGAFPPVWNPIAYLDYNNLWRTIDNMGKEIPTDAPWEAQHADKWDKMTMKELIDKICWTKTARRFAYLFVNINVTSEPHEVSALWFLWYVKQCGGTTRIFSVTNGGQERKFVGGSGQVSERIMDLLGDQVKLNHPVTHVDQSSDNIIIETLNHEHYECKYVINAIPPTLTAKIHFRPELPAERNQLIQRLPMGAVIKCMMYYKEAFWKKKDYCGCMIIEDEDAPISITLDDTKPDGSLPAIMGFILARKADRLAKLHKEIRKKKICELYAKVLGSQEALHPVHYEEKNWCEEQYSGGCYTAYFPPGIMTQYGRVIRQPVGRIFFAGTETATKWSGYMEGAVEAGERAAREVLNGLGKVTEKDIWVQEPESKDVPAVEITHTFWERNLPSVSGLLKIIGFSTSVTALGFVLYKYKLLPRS
Summary of the method: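 IC50 against hMAO-A is reported as mean ± SEM of three experiments, with iproniazid as reference.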

[4] = biological target: T3, MAO-A (amine oxidase [flavin-containing] A) (Homo sapiens, UniProt P21397); test: Inhibition of human MAOA at 100 uM incubated for 15 mins using p-tyramine substrate by Amplex red reagent based fluorescence assay; conditions: human MAOA enzyme, probe p-tyramine
T3 sequence (P21397 whole entry): T2 sequence (P21397 whole entry)
Summary of the method: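 hMAO-A was tested at a single concentration of 100 μM, with iproniazid as reference inhibitor.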

[5] = biological target: T1, Amine oxidase [flavin-containing] B; test: Competitive inhibition of human MAOB at 0.095 to 0.38 uM using 50 to 500 uM p-tyramine substrate by Amplex red reagent dependent fluorescence assay based Lineweaver-Burk plot analysis
Summary of the method: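 Kinetics were run as Michaelis-Menten experiments. Rates were measured at five p-tyramine concentrations (50-500 μM), with four inhibitor concentrations (0, 0.095, 0.19 and 0.38 μM). Inhibition type was assigned from overlaid double-reciprocal Lineweaver-Burk plots.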

[6] = biological target: T1, Amine oxidase [flavin-containing] B; test: Reversible inhibition of human MAOB at 2 fold enzymatic IC50 level pre-incubated for 30 mins using p-tyramine substrate and measured after 15 mins by Amplex red reagent based fluorescence assay; conditions: 0.25 h
[7] = biological target: T1, Amine oxidase [flavin-containing] B; test: Reversible inhibition of human MAOB at 2 fold enzymatic IC50 level pre-incubated for 15 mins using p-tyramine substrate and measured after 15 mins by Amplex red reagent based fluorescence assay; conditions: 0.25 h
[8] = tested on: SH-SY5Y; test: Cytotoxicity in human SH-SY5Y cells assessed as reduction in cell viability at 3 to 50 uM incubated for 48 hrs by MTT assay; format: cell-based
Summary of the method: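 SH-SY5Y cells were exposed to various concentrations of test compound for 48 h, then viability was read by MTT assay. Results are expressed as percentage of control cells, mean ± SD of three independent experiments.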

[9] = biological target: T1, Amine oxidase [flavin-containing] B; test: Reversible inhibition of human MAOB at 2 fold enzymatic IC50 level pre-incubated for 60 mins using p-tyramine substrate and measured after 15 mins by Amplex red reagent based fluorescence assay; conditions: 0.25 h
[10] = biological target: T1, Amine oxidase [flavin-containing] B; test: Reversible inhibition of human MAOB at 2 fold enzymatic IC50 level pre-incubated for 0 mins using p-tyramine substrate and measured after 15 mins by Amplex red reagent based fluorescence assay; conditions: 0.25 h
[11] = biological target: T1, Amine oxidase [flavin-containing] B; test: Reversible inhibition of human MAOB at 2 fold enzymatic IC50 level pre-incubated for 0 to 60 mins using p-tyramine substrate and measured after 15 mins by Amplex red reagent based fluorescence assay; conditions: 0.25 h

Row | SMILES | Ratio IC50 [1] | IC50 [2] | IC50 [3] | inhibition at 0.25 h, 100 µM [4] | other results
1 | Cc1ccc(COc2cccc(C=O)c2)cc1 | 25.6 | 2.53 µM | 64.8 µM |  | 
2 | Cc1cccc(COc2cccc(Br)c2)c1 | > 50.5 | 1.98 µM |  | 43% | 
3 | COc1cccc(OCc2cccc(F)c2)c1 | > 8.1 | 12.3 µM |  | 19% | 
4 | Fc1cccc(COc2cccc(Br)c2)c1 | > 94.3 | 1.06 µM |  | 37% | 
5 | O=Cc1cccc(OCc2cccc(F)c2)c1 | 53.1 | 1.21 µM | 64.2 µM |  | 
6 | COc1cccc(OCc2ccc(F)cc2)c1 | > 6.4 | 15.6 µM |  | 22% | 
7 | Brc1ccc(COc2cccc(Br)c2)cc1 |  | 0.35 µM |  | 30% | inhibition (INH) [5]: Active; inhibition (INH) [6]: 48.6%; inhibition (INH) [7]: 44.9%; Activity [8]: Non-Toxic; inhibition (INH) [9]: 49.2%; inhibition (INH) [10]: 44.8%; inhibition (INH) [11]: Active
8 | O=Cc1cccc(OCc2ccc(Br)cc2)c1 |  | 0.19 µM | 27.9 µM |  | inhibition (INH) [6]: 49.9%; inhibition (INH) [7]: 45.8%; Activity [8]: Non-Toxic; inhibition (INH) [9]: 49.5%; inhibition (INH) [10]: 46.4%; inhibition (INH) [11]: Active
9 | O=Cc1cccc(OCc2cccc(Br)c2)c1 | 53.2 | 0.53 µM | 28.2 µM |  | 
10 | Fc1ccc(COc2cccc(Br)c2)cc1 | > 172 | 0.58 µM |  | 31% | 
11 | O=Cc1cccc(OCc2ccccc2)c1 | 23.3 | 1.96 µM | 45.6 µM |  | 
12 | COc1cccc(OCc2cccc(Br)c2)c1 | > 5.2 | 19.3 µM |  | 22% | 
13 | COc1cccc(OCc2ccc(Br)cc2)c1 | > 11.6 | 8.63 µM |  | 25% | 
14 | COc1cccc(OCc2ccccc2)c1 | > 6.3 | 15.8 µM |  | 25% | 

More lines, in order of falling IC50 [2], values ahead:

Row | Ratio IC50 [1] | IC50 [2] | IC50 [3] | inhibition at 0.25 h, 100 µM [4] | SMILES | other results
15 | > 6.8 | 14.6 µM |  | 26% | COc1cccc(OCc2ccc(C)cc2)c1 | 
16 | > 9.2 | 10.9 µM |  | 23% | COc1cccc(OCc2cccc(C)c2)c1 | 
17 | 17.7 | 2.91 µM | 51.6 µM |  | Cc1cccc(COc2cccc(C=O)c2)c1 | 
18 | > 36.6 | 2.73 µM |  | 23% | Brc1cccc(OCc2ccccc2)c1 | 
19 | > 65.4 | 1.53 µM |  | 24% | Cc1ccc(COc2cccc(Br)c2)cc1 | 
20 | 45.7 | 0.93 µM | 42.5 µM |  | O=Cc1cccc(OCc2ccc(F)cc2)c1 | 
21 | > 132 | 0.76 µM |  | 27% | Brc1cccc(COc2cccc(Br)c2)c1 | 
